Measured values: ChEMBL document CHEMBL1138725, “Discovery of novel 2-(aminoheteroaryl)-thiazole-5-carboxamides as potent and orally active Src-family kinase p56(Lck) inhibitors” (Bioorg Med Chem Lett, 2004)

Experiments:
[1] = In vitro inhibitory activity against recombinant p56 lck tyrosine kinase expressed as a His-tagged protein in insect cells
How it was run: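 Mean of three separate experiments, with standard deviation within ±10%.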

[2] = […] inhibitory activity against proliferation of normal human peripheral blood T lymphocytes; assay type: functional
[3] = target: Receptor tyrosine-protein kinase erbB-2 (Homo sapiens, UniProt P04626); assay: Inhibitory activity against HER2 kinase
Sequence of Receptor tyrosine-protein kinase erbB-2 (P04626 whole entry): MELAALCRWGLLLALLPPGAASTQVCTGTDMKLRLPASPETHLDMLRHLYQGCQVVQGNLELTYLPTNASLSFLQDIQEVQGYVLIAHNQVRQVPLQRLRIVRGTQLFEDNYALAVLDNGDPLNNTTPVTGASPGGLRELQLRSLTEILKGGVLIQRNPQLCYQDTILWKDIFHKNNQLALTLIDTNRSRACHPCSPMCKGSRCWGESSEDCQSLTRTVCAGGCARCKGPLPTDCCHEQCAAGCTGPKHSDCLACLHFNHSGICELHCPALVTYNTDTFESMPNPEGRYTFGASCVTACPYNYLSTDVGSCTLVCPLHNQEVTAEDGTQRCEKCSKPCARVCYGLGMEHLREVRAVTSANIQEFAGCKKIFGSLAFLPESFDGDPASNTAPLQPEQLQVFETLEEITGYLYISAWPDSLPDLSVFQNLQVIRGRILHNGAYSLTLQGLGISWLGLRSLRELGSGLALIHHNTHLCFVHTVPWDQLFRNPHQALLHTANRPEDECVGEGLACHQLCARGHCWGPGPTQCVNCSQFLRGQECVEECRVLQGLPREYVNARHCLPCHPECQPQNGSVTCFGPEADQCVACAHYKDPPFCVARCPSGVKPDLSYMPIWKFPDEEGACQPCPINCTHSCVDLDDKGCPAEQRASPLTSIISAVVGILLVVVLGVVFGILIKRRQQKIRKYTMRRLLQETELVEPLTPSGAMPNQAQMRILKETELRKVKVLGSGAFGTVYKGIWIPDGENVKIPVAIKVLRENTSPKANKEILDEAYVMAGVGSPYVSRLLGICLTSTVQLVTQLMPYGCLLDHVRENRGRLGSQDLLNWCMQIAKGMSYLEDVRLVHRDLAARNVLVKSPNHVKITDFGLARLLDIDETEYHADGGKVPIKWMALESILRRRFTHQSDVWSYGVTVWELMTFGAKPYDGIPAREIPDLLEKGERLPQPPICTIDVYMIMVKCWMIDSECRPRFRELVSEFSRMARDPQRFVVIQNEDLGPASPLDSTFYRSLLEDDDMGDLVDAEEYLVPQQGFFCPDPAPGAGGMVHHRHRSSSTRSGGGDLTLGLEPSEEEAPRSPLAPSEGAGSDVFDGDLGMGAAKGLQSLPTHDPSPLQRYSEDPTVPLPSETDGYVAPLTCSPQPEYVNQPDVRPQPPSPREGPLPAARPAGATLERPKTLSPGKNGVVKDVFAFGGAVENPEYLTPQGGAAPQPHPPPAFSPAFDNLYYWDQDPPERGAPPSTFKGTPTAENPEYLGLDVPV
How it was run: (§1)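 Kinase selectivity panel: IC50 for inhibition of each isolated kinase enzyme, reported as the mean of three experiments.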

[4] = target: T1, Tyrosine-protein kinase JAK3 (Homo sapiens, UniProt P52333); assay: inhibitory activity against Janus kinase 3
T1 sequence (P52333 whole entry): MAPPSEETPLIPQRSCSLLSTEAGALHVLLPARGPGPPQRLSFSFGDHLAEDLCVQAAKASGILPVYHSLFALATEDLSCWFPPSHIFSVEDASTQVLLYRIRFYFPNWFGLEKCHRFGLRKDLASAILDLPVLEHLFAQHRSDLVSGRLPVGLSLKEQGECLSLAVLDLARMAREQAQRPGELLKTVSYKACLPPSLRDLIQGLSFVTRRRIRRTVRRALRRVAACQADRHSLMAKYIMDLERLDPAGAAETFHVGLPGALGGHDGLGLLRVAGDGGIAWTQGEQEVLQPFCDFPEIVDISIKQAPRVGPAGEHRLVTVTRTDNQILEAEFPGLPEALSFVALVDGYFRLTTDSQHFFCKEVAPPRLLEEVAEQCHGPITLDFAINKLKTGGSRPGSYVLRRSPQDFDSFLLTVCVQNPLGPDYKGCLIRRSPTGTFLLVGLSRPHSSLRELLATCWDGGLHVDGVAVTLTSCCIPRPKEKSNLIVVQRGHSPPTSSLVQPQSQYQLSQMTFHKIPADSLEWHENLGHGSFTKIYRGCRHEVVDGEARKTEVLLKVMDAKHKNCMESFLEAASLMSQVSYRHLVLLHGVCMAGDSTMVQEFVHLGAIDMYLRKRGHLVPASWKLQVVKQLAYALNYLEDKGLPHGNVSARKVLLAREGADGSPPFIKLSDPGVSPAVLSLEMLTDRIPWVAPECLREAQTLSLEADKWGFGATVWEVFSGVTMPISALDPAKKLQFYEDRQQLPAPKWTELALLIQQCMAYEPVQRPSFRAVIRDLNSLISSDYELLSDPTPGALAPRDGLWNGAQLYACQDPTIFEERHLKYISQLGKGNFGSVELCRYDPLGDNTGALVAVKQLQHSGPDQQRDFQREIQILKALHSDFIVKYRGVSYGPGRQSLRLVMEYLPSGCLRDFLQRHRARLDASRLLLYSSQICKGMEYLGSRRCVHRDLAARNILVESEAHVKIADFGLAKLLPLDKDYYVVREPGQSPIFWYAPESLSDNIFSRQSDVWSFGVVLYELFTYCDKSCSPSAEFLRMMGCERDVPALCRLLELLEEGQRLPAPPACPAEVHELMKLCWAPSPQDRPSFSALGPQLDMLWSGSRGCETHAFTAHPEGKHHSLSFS
How it was run: (§2)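 Purified kinase enzyme inhibition, reported as IC50 in µM. Each value is the mean of three independent experiments.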

[5] = species on record: Rattus norvegicus; assay: Dose required for inhibition of paw swelling in rat adjuvant rheumatoid arthritis model; significant reduction observed after 7 days; assay type: functional
[6] = species on record: Rattus norvegicus; assay: Dose required for inhibition of paw swelling in rat adjuvant rheumatoid arthritis model; significant reduction observed after 24 hrs; assay type: functional
[7] = Plasma clearance was determined in rats at a single dose of 10 mg/kg i.v. and p.o.; assay type: ADME, organism-based; design: dose 10 mg/kg, route oral; details: rat, in vivo, po
[8] = Half-life was determined in rats at a single dose of 10 mg/kg i.v. and p.o.; assay type: ADME, organism-based; design: dose 10 mg/kg, route oral; details: rat, in vivo, po
[9] = Plasma protein binding in mouse was determined; assay type: ADME, cell-free
[10] = target: Proto-oncogene tyrosine-protein kinase Src (Homo sapiens, UniProt P12931); assay: Inhibitory activity against Src tyrosine kinase; how it was run: as §2
Sequence of Proto-oncogene tyrosine-protein kinase Src (P12931 2-536 limits assumed): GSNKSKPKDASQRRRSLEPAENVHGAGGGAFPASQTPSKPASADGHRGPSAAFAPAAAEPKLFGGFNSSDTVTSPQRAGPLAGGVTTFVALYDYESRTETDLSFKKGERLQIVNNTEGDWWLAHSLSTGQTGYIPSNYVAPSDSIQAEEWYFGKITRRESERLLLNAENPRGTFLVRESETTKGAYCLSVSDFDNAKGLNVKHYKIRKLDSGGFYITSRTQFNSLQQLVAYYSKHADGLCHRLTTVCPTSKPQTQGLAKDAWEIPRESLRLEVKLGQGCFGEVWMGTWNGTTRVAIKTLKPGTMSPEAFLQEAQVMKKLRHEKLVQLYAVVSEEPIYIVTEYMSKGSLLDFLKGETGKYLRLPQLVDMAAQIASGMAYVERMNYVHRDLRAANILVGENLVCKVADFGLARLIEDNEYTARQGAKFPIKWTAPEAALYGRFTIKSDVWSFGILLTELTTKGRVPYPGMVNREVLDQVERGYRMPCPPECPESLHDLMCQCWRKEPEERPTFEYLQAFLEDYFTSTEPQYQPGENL

[11] = Mean residence time was determined in rats at a single dose of 10 mg/kg i.v. and p.o.; assay type: ADME, organism-based; design: dose 10 mg/kg, route oral; details: rat, in vivo, po
[12] = target: Vascular endothelial growth factor receptor 2 (Homo sapiens, UniProt P35968); assay: inhibitory activity against Vascular endothelial growth factor receptor 2; how it was run: as §1
Sequence of Vascular endothelial growth factor receptor 2 (P35968 whole entry): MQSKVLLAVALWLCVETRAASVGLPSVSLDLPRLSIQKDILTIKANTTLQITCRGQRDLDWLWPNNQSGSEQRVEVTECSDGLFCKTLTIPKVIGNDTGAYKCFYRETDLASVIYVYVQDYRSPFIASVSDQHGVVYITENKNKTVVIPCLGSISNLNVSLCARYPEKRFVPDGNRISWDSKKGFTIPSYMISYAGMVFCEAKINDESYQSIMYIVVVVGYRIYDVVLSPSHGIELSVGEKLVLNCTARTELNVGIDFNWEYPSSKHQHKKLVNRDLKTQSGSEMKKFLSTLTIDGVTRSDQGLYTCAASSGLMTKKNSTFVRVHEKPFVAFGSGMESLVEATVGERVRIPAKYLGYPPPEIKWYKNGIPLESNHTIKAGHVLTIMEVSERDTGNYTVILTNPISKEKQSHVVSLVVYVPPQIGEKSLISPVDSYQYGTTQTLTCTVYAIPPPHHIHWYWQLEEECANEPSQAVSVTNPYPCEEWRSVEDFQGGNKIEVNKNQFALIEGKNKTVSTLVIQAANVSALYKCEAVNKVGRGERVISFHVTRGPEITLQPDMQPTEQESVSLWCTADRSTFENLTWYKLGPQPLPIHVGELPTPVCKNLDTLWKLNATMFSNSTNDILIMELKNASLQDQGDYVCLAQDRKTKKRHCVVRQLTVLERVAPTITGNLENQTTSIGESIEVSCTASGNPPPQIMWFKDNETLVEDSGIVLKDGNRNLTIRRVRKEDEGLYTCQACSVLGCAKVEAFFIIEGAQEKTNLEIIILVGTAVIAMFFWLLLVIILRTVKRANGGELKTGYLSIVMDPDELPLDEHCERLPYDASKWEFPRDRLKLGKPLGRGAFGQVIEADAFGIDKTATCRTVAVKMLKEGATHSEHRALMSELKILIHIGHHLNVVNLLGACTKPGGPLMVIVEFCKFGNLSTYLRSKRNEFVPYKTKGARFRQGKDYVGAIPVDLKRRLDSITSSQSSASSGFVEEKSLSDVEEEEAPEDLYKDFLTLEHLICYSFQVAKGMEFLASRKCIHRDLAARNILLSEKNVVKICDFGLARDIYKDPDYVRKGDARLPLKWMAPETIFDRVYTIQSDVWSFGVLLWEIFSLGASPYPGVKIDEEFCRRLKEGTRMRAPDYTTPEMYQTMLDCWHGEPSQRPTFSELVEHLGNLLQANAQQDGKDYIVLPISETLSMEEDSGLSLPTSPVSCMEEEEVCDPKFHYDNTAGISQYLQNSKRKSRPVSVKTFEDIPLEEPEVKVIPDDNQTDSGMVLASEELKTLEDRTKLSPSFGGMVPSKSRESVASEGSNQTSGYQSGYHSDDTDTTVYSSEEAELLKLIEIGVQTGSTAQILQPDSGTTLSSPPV

[13] = Inhibitory activity against Fibroblast growth factor receptor 1
How it was run: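 Enzyme IC50 was measured within a kinase selectivity panel and is reported as the mean of three experiments.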

[14] = target: Tyrosine-protein kinase Fgr (Homo sapiens, UniProt P09769); assay: Inhibitory activity against Fgr kinase; how it was run: as §1
Sequence of Tyrosine-protein kinase Fgr (P09769 whole entry): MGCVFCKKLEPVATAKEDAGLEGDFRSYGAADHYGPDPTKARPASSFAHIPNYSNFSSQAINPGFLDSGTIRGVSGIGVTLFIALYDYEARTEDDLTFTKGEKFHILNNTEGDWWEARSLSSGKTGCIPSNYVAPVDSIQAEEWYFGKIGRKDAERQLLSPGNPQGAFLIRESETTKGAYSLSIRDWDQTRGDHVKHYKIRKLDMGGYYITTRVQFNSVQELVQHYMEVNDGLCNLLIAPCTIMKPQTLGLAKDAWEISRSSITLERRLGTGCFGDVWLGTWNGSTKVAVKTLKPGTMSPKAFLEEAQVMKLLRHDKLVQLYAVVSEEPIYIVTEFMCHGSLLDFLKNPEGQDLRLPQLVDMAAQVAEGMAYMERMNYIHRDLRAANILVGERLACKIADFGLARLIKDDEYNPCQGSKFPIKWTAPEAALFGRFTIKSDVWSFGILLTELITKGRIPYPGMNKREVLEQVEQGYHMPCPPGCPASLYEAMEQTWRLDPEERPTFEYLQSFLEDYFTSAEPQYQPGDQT

[15] = Time required to reach the maximum plasma concentration was determined in rats at a single dose of 10 mg/kg i.v. and p.o.; assay type: ADME, organism-based; design: dose 10 mg/kg, route oral; details: rat, po
[16] = target: Cyclin-dependent kinase 2 (Homo sapiens, UniProt P24941); assay: Inhibitory activity against Cyclin-dependent kinase 2
[17] = Oral bioavailability was determined in rats at a single dose of 10 mg/kg i.v. and p.o.; assay type: ADME, organism-based; details: rat, in vivo
[18] = target: Cyclin-dependent kinase 4 (Homo sapiens, UniProt P11802); assay: Inhibitory activity against Cyclin-dependent kinase 4; how it was run: as §1
Sequence of Cyclin-dependent kinase 4 (P11802 whole entry): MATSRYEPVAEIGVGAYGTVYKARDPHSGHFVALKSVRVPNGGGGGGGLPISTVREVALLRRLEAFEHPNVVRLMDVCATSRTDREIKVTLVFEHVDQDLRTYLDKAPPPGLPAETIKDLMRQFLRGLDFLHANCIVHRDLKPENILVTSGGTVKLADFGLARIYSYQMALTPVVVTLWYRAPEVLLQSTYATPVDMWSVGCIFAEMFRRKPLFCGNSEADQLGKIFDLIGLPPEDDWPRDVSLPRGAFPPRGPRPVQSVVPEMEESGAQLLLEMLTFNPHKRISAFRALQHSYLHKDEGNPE

[19] = Maximum plasma concentration was determined in rats at a single dose of 10 mg/kg i.v. and p.o.; assay type: ADME, organism-based; design: dose 10 mg/kg, route oral; details: rat, po
[20] = target: Tyrosine-protein kinase HCK (Homo sapiens, UniProt P08631); assay: inhibitory activity against Hck kinase
Sequence of Tyrosine-protein kinase HCK (P08631 whole entry): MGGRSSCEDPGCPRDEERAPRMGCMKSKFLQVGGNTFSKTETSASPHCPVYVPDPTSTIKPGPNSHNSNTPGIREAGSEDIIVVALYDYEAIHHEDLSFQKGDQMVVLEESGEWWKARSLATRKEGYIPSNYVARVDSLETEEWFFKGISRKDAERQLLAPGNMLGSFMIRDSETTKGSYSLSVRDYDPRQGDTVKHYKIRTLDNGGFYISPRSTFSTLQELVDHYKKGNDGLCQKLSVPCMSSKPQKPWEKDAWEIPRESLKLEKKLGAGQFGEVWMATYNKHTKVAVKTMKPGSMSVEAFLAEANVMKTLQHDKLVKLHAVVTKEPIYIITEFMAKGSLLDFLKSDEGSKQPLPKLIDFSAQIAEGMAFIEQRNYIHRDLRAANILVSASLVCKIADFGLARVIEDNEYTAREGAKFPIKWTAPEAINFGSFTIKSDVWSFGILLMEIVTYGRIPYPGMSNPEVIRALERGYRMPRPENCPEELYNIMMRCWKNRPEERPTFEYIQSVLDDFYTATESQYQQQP

Row | Compound | IC50 [1] [nM] | IC50 [2] [nM] | also measured
1 | Cc1cccc(Cl)c1NC(=O)c1cnc(NC(=O)C2CC2)s1 | 35 | – | –
2 | Cc1cccc(Cl)c1NC(=O)c1cnc(Nc2cccc(N3CCN[C@@H](C)C3)n2)s1 | < 1 | 6 | –
3 | Cc1cccc(Cl)c1NC(=O)c1cnc(Nc2ccccc2)s1 | 0.6 | 210 | –
4 | Cc1cccc(Cl)c1NC(=O)c1cnc(Nc2ccnnc2)s1 | 4 | 350 | –
5 | Cc1cccc(Cl)c1NC(=O)c1cnc(Nc2cc(NCCN3CCCC3)ncn2)s1 | 0.4 | 19 | Ki [1]: 0.06 nM
6 | Cc1cccc(Cl)c1NC(=O)c1cnc(Nc2cccc(NCCN3CCOCC3)n2)s1 | < 1 | 11 | –
7 | Cc1cc(C)nc(Nc2ncc(C(=O)Nc3c(C)cccc3Cl)s2)n1 | 50 | – | –
8 | Cc1ccnc(Nc2ncc(C(=O)Nc3c(C)cccc3Cl)s2)c1 | 0.5 | 85 | –
9 | Cc1cccc(Cl)c1NC(=O)c1cnc(NC2CCCCC2)s1 | 374 | – | –
10 | Cc1cccc(Cl)c1NC(=O)c1cnc(Nc2cc(NCCN3CCOCC3)ncn2)s1 | 4 | 17 | –
11 | Cc1cc(C)nc(Nc2ncc(C(=O)Nc3c(C)cccc3Cl)s2)c1 | 4 | – | –
12 | Cc1cccnc1Nc1ncc(C(=O)Nc2c(C)cccc2Cl)s1 | 7.3 | 365 | –
13 | Cc1cccc(Cl)c1NC(=O)c1cnc(Nc2cc(N3CCOCC3)ncn2)s1 | < 1 | 3 | –
14 | Cc1cccc(Cl)c1NC(=O)c1cnc(Nc2cccnc2)s1 | 6.7 | – | –
15 | Cc1cc(C)cc(Nc2ncc(C(=O)Nc3c(C)cccc3Cl)s2)c1 | 2 | 883 | –
16 | Cc1cccc(Cl)c1NC(=O)c1cnc(Nc2ccccn2)s1 | 1.2 | – | –
17 | Cc1cccc(Cl)c1NC(=O)c1cnc(Nc2ccncc2)s1 | 10 | – | –
18 | Cc1ccc(Nc2ncc(C(=O)Nc3c(C)cccc3Cl)s2)nc1 | 1.1 | 156 | –
19 | Cc1cc(N(C)c2ncc(C(=O)Nc3c(C)cccc3Cl)s2)nc(C)n1 | 2340 | – | –
20 | Cc1cc(Nc2ncc(C(=O)Nc3c(C)cccc3Cl)s2)nc(C)n1 | 1.2 | 80 | Ki [1]: 0.13 nM; IC50 [3]: 5200 nM; IC50 [4]: 6 nM; Dose [5]: 1 mg/kg; Dose [6]: 3 mg/kg; Cl [7]: 29 mL/min/kg; half-life [8]: 4 h; Binding [9]: 93.6%; IC50 [10]: < 1 nM; MRT [11]: 4 h; IC50 [12]: > 10000 nM; IC50 [13]: > 10000 nM; IC50 [14]: < 1 nM; Tmax [15]: 1 h; IC50 [16]: > 25000 nM; bioavailability [17]: 65%; IC50 [18]: > 25000 nM; Cmax [19]: 2000 nM; IC50 [20]: 2 nM
21 | Cc1cc(Nc2ncc(C(=O)N(C)c3c(C)cccc3Cl)s2)nc(C)n1 | 277 | – | –
22 | Cc1cccc(Nc2ncc(C(=O)Nc3c(C)cccc3Cl)s2)n1 | < 1 | 106 | –
